Laboratory results reported in ChEMBL document CHEMBL3525967, “In vitro glucuronidation of the antibacterial triclocarban and its oxidative metabolites” (Drug Metab Dispos, 2012).

How the values were obtained:
[1] = Drug metabolism in B6C3F1 mouse liver microsomes assessed as N-glucuronide-triclocarban formation incubated for 5 mins prior to UDPGA addition measured after 5 to 30 mins by LC-UV analysis; type: ADME
Method in brief: (§1)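 Microsomes or UGT Supersomes (5 µg protein) were held 15 min on ice with alamethicin in 100 mM potassium phosphate pH 7.4. TCC was added at 10 µM (2% DMSO) with 10 mM MgCl2 and 10 mM saccharolactone, pre-warmed 5 min at 37 °C, then started with UDPGA. Samples at 5, 10, 15 and 30 min were quenched in ACN. Product was read by LC-UV at 265 nm; rate came from regression over time, three incubations.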

[2] = Drug metabolism in cynomolgus monkey liver microsomes assessed as N-glucuronide-triclocarban formation incubated for 5 mins prior to UDPGA addition measured after 5 to 30 mins by LC-UV analysis; type: ADME, Macaca fascicularis; method in brief: as §1
[3] = target: T1, UDP-glucuronosyltransferase 1A10 (Homo sapiens, UniProt Q9HAW8); experiment: Drug metabolism assessed as human UGT1A10-mediated N-glucuronide-triclocarban formation expressed in baculovirus infected insect sf9 cells incubated for 5 mins prior to UDPGA addition measured after 5 to 30 mins by LC-UV analysis; type: ADME; method in brief: as §1
T1 sequence (Q9HAW8 whole entry): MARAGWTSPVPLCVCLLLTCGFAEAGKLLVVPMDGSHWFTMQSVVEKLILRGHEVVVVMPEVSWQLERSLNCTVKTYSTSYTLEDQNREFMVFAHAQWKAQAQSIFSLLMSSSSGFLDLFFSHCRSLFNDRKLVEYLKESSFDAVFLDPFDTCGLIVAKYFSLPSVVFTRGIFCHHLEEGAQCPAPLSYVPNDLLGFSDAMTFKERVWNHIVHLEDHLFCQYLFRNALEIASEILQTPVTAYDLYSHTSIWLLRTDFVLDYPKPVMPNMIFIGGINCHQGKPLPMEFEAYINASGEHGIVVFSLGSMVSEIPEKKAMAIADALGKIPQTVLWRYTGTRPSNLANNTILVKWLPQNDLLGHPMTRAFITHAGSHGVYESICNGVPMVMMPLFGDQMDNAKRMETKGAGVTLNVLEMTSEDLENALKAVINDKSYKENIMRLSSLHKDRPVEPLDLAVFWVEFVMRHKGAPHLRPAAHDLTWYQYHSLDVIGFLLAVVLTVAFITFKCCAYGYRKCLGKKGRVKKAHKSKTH

[4] = target: T2, UDP-glucuronosyltransferase 2B15 (Homo sapiens, UniProt P54855); experiment: Drug metabolism assessed as human UGT2B15-mediated N'-glucuronide-triclocarban formation expressed in baculovirus infected insect sf9 cells incubated for 5 mins prior to UDPGA addition measured after 5 to 30 mins by LC-UV analysis; type: ADME; method in brief: as §1
T2 sequence (P54855 whole entry): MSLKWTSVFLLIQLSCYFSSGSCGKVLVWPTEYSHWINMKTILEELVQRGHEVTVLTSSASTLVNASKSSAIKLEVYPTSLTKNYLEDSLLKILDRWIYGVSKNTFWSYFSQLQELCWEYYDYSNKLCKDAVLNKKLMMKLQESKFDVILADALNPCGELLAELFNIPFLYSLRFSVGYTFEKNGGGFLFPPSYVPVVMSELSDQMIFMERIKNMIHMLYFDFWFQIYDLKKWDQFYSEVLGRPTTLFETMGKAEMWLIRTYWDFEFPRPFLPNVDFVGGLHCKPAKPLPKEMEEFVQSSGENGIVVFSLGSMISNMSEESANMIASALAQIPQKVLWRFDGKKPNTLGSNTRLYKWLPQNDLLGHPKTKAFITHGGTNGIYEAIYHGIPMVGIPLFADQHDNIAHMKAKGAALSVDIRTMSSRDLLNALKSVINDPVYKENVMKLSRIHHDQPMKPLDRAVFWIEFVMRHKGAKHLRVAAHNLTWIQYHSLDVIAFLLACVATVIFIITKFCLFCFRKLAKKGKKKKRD

Measured: Drug metabolism

O=C(Nc1ccc(Cl)cc1)Nc1ccc(Cl)c(Cl)c1 [TRICLOCARBAN]
metabolite_not_detected: [1] | [2] | [3] | [4]
